Results as given in ChEMBL document CHEMBL1932936, “Oxidative folding of lysozyme with aromatic dithiols, and aliphatic and aromatic monothiols” (Bioorg Med Chem, 2012).
In brackets after ≈: the same amount, converted by molar mass. Blank lines part the entries; values can stand above or below the compound they belong to.

How the values were obtained:
[1] = biological target: Lysozyme C (Gallus gallus) (UniProt P00698); assay: Renaturation of 0.1 mg/mL reduced hen egg white lysozyme assessed as apparent rate of renaturation at 0.5 mM at pH 7 by Micrococcus lysodeikticus lysis-based enzyme assay in presence of 0.2 mM GSSG
Sequence of Lysozyme C (Gallus gallus) (P00698 whole entry): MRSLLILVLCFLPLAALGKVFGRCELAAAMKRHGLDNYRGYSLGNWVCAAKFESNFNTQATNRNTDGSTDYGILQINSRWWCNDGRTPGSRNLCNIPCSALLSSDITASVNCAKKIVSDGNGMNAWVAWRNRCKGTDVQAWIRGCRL
Method in brief: (§1)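 Reduced lysozyme (10 mg/mL) diluted 100-fold into deoxygenated renaturation buffer: 0.1 M bis tris propane–HCl (pH 7.0) or 0.1 M Tris–HCl (pH 8.0), 1 mM EDTA, 0.5 M Gdn HCl, thiol plus GSSG. Mixed by vortexing for 15 s, held at 25 °C. 20 µL aliquots taken at set times and assayed for recovery of enzymatic activity.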

[2] = biological target: Lysozyme C (Gallus gallus) (UniProt P00698); assay: Renaturation of 0.1 mg/mL reduced hen egg white lysozyme assessed as maximum enzyme activity at 0.5 mM at pH 7 by Micrococcus lysodeikticus lysis-based enzyme assay in presence of 0.2 mM GSSG; set-up: scale not given: the % may be the effect or the level left; method in brief: as §1
[3] = biological target: Lysozyme C (Gallus gallus) (UniProt P00698); assay: Renaturation of 0.1 mg/mL reduced hen egg white lysozyme assessed as maximum enzyme activity at 3 mM at pH 7 by Micrococcus lysodeikticus lysis-based enzyme assay in presence of 0.2 mM GSSG; set-up: scale not given: the % may be the effect or the level left; method in brief: as §1
[4] = biological target: Lysozyme C (Gallus gallus) (UniProt P00698); assay: Renaturation of 0.1 mg/mL reduced hen egg white lysozyme assessed as maximum enzyme activity at 0.5 mM at pH 8 by Micrococcus lysodeikticus lysis-based enzyme assay in presence of 0.2 mM GSSG; set-up: scale not given: the % may be the effect or the level left; method in brief: as §1
[5] = biological target: Lysozyme C (Gallus gallus) (UniProt P00698); assay: Renaturation of 0.1 mg/mL reduced hen egg white lysozyme assessed as maximum enzyme activity at 3 mM at pH 8 by Micrococcus lysodeikticus lysis-based enzyme assay in presence of 0.2 mM GSSG; set-up: scale not given: the % may be the effect or the level left; method in brief: as §1
[6] = biological target: Lysozyme C (Gallus gallus) (UniProt P00698); assay: Renaturation of 0.1 mg/mL reduced hen egg white lysozyme assessed as apparent rate of renaturation at 3 mM at pH 7 by Micrococcus lysodeikticus lysis-based enzyme assay in presence of 0.2 mM GSSG; method in brief: as §1
[7] = biological target: Lysozyme C (Gallus gallus) (UniProt P00698); assay: Renaturation of 0.1 mg/mL reduced hen egg white lysozyme assessed as apparent rate of renaturation at 0.5 mM at pH 8 by Micrococcus lysodeikticus lysis-based enzyme assay in presence of 0.2 mM GSSG; method in brief: as §1
[8] = biological target: Lysozyme C (Gallus gallus) (UniProt P00698); assay: Renaturation of 0.1 mg/mL reduced hen egg white lysozyme assessed as apparent rate of renaturation at 3 mM at pH 8 by Micrococcus lysodeikticus lysis-based enzyme assay in presence of 0.2 mM GSSG; method in brief: as §1
[9] = biological target: Lysozyme C (Gallus gallus) (UniProt P00698); assay: Renaturation of 1 mg/mL reduced hen egg white lysozyme assessed as maximum enzyme activity at 20 mM at pH 8 by Micrococcus lysodeikticus lysis-based enzyme assay in presence of 1 mM GSSG; set-up: scale not given: the % may be the effect or the level left
Method in brief: (§2)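 Reduced lysozyme was dissolved in 0.1 M acetic acid with 6 M Gdn HCl (pH 2.5), brought to pH 7.0 or 8.0 with KOH, and set to 10 mg/mL by A280. It was then diluted 10-fold into deoxygenated buffer: 0.1 M bis tris propane–HCl or Tris–HCl, 1.25 M Gdn HCl, 1 mM EDTA, thiol plus GSSG. Final protein was 1 mg/mL, final Gdn HCl 1.7 M, 25 °C. Aliquots taken at intervals and assayed for activity. Errors are standard deviations.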

[10] = biological target: Lysozyme C (Gallus gallus) (UniProt P00698); assay: Renaturation of 1 mg/mL reduced hen egg white lysozyme assessed as maximum enzyme activity at 40 mM at pH 8 by Micrococcus lysodeikticus lysis-based enzyme assay in presence of 1 mM GSSG; set-up: scale not given: the % may be the effect or the level left
Method in brief: (§3)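 Reduced lysozyme prepared in 0.1 M acetic acid with 6 M Gdn HCl, pH 2.5, then neutralised to pH 7.0 or 8.0 with KOH and set to 10 mg/mL. Diluted 10-fold into deoxygenated buffer: 0.1 M bis tris propane–HCl (pH 7.0) or Tris–HCl (pH 8.0), 1 mM EDTA, thiol plus GSSG. Final 1 mg/mL protein, 1.7 M Gdn HCl, 25 °C. Aliquots taken over time, diluted and assayed for activity.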

[11] = Solubility of the compound in water; assay type: physicochemical; conditions: buffer
[12] = biological target: Lysozyme C (Gallus gallus) (UniProt P00698); assay: Renaturation of 1 mg/mL reduced hen egg white lysozyme assessed as apparent rate of renaturation at 10 mM at pH 7 by Micrococcus lysodeikticus lysis-based enzyme assay in presence of 1 mM GSSG; method in brief: as §2
[13] = biological target: Lysozyme C (Gallus gallus) (UniProt P00698); assay: Renaturation of 1 mg/mL reduced hen egg white lysozyme assessed as apparent rate of renaturation at 20 mM at pH 7 by Micrococcus lysodeikticus lysis-based enzyme assay in presence of 1 mM GSSG; method in brief: as §2
[14] = biological target: Lysozyme C (Gallus gallus) (UniProt P00698); assay: Renaturation of 1 mg/mL reduced hen egg white lysozyme assessed as apparent rate of renaturation at 20 mM at pH 8 by Micrococcus lysodeikticus lysis-based enzyme assay in presence of 1 mM GSSG; method in brief: as §2
[15] = biological target: Lysozyme C (Gallus gallus) (UniProt P00698); assay: Renaturation of 1 mg/mL reduced hen egg white lysozyme assessed as apparent rate of renaturation at 40 mM at pH 8 by Micrococcus lysodeikticus lysis-based enzyme assay in presence of 1 mM GSSG; method in brief: as §3
[16] = biological target: Lysozyme C (Gallus gallus) (UniProt P00698); assay: Renaturation of 1 mg/mL reduced hen egg white lysozyme assessed as maximum enzyme activity at 10 mM at pH 7 by Micrococcus lysodeikticus lysis-based enzyme assay in presence of 1 mM GSSG; set-up: scale not given: the % may be the effect or the level left; method in brief: as §2
[17] = biological target: Lysozyme C (Gallus gallus) (UniProt P00698); assay: Renaturation of 1 mg/mL reduced hen egg white lysozyme assessed as maximum enzyme activity at 20 mM at pH 7 by Micrococcus lysodeikticus lysis-based enzyme assay in presence of 1 mM GSSG; set-up: scale not given: the % may be the effect or the level left; method in brief: as §2
[18] = biological target: Lysozyme C (Gallus gallus) (UniProt P00698); assay: Renaturation of 1 mg/mL reduced hen egg white lysozyme assessed as maximum enzyme activity at 10 mM at pH 8 by Micrococcus lysodeikticus lysis-based enzyme assay in presence of 1 mM GSSG; set-up: scale not given: the % may be the effect or the level left; method in brief: as §2
[19] = biological target: Lysozyme C (Gallus gallus) (UniProt P00698); assay: Renaturation of 1 mg/mL reduced hen egg white lysozyme assessed as apparent rate of renaturation at 10 mM at pH 7 by Micrococcus lysodeikticus lysis-based enzyme assay in presence of 0.5 mM GSSG; method in brief: as §2
[20] = biological target: Lysozyme C (Gallus gallus) (UniProt P00698); assay: Renaturation of 1 mg/mL reduced hen egg white lysozyme assessed as apparent rate of renaturation at 10 mM at pH 8 by Micrococcus lysodeikticus lysis-based enzyme assay in presence of 1 mM GSSG; method in brief: as §2
[21] = biological target: Lysozyme C (Gallus gallus) (UniProt P00698); assay: Renaturation of 1 mg/mL reduced hen egg white lysozyme assessed as maximum enzyme activity at 10 mM at pH 7 by Micrococcus lysodeikticus lysis-based enzyme assay in presence of 0.5 mM GSSG; set-up: scale not given: the % may be the effect or the level left; method in brief: as §2
[22] = Dissociation constant, pKa of the compound; assay type: physicochemical
[23] = biological target: Lysozyme C (Gallus gallus) (UniProt P00698); assay: Renaturation of 1 mg/mL reduced hen egg white lysozyme assessed as maximum enzyme activity at 40 mM at pH 7 by Micrococcus lysodeikticus lysis-based enzyme assay in presence of 1 mM GSSG; set-up: scale not given: the % may be the effect or the level left; method in brief: as §3
[24] = biological target: Lysozyme C (Gallus gallus) (UniProt P00698); assay: Renaturation of 1 mg/mL reduced hen egg white lysozyme assessed as apparent rate of renaturation at 40 mM at pH 7 by Micrococcus lysodeikticus lysis-based enzyme assay in presence of 1 mM GSSG; method in brief: as §3
[25] = biological target: Lysozyme C (Gallus gallus) (UniProt P00698); assay: Renaturation of 0.1 mg/mL reduced hen egg white lysozyme assessed as maximum enzyme activity at 0.25 mM at pH 8 by Micrococcus lysodeikticus lysis-based enzyme assay in presence of 0.2 mM GSSG; set-up: scale not given: the % may be the effect or the level left; method in brief: as §1
[26] = biological target: Lysozyme C (Gallus gallus) (UniProt P00698); assay: Renaturation of 0.1 mg/mL reduced hen egg white lysozyme assessed as maximum enzyme activity at 1 mM at pH 8 by Micrococcus lysodeikticus lysis-based enzyme assay in presence of 0.2 mM GSSG; set-up: scale not given: the % may be the effect or the level left; method in brief: as §1
[27] = Solubility of the compound at pH 8; assay type: physicochemical; conditions: buffer
[28] = biological target: Lysozyme C (Gallus gallus) (UniProt P00698); assay: Renaturation of 0.1 mg/mL reduced hen egg white lysozyme assessed as apparent rate of renaturation at 0.25 mM at pH 8 by Micrococcus lysodeikticus lysis-based enzyme assay in presence of 0.2 mM GSSG; method in brief: as §1
[29] = biological target: Lysozyme C (Gallus gallus) (UniProt P00698); assay: Renaturation of 0.1 mg/mL reduced hen egg white lysozyme assessed as apparent rate of renaturation at 1 mM at pH 8 by Micrococcus lysodeikticus lysis-based enzyme assay in presence of 0.2 mM GSSG; method in brief: as §1
[30] = biological target: Lysozyme C (Gallus gallus) (UniProt P00698); assay: Renaturation of 0.1 mg/mL reduced hen egg white lysozyme assessed as maximum enzyme activity at 2 mM at pH 7 by Micrococcus lysodeikticus lysis-based enzyme assay in presence of 0.2 mM GSSG; set-up: scale not given: the % may be the effect or the level left; method in brief: as §1
[31] = biological target: Lysozyme C (Gallus gallus) (UniProt P00698); assay: Renaturation of 0.1 mg/mL reduced hen egg white lysozyme assessed as maximum enzyme activity at 2 mM at pH 8 by Micrococcus lysodeikticus lysis-based enzyme assay in presence of 0.2 mM GSSG; set-up: scale not given: the % may be the effect or the level left; method in brief: as §1
[32] = Solubility of the compound at pH 7; assay type: physicochemical; conditions: buffer
[33] = biological target: Lysozyme C (Gallus gallus) (UniProt P00698); assay: Renaturation of 0.1 mg/mL reduced hen egg white lysozyme assessed as apparent rate of renaturation at 2 mM at pH 7 by Micrococcus lysodeikticus lysis-based enzyme assay in presence of 0.2 mM GSSG; method in brief: as §1
[34] = biological target: Lysozyme C (Gallus gallus) (UniProt P00698); assay: Renaturation of 0.1 mg/mL reduced hen egg white lysozyme assessed as apparent rate of renaturation at 2 mM at pH 8 by Micrococcus lysodeikticus lysis-based enzyme assay in presence of 0.2 mM GSSG; method in brief: as §1

Activity [9]: 88%
Activity [10]: 77%
solubility [11]: soluble
Activity [12]: 0.012 min⁻¹
Activity [13]: 0.015 min⁻¹
Activity [14]: 0.022 min⁻¹
Activity [15]: 0.023 min⁻¹
Activity [16]: 83%
Activity [17]: 86%
SMILES: C[N+](C)(CCC[N+](C)(C)Cc1ccc(S)cc1)Cc1ccc(S)cc1.[Br-].[Br-]

Activity [9]: 49%
Activity [18]: 78%
solubility [11]: soluble
Activity [12]: 0.011 min⁻¹
Activity [19]: 0.013 min⁻¹
Activity [14]: 0.017 min⁻¹
Activity [20]: 0.016 min⁻¹
Activity [16]: 74%
Activity [21]: 70%
SMILES: C[N+](C)(CCCCCC[N+](C)(C)Cc1ccc(S)cc1)Cc1ccc(S)cc1.[Br-].[Br-]

Activity [4]: 53%
Activity [5]: 9%
Activity [7]: 0.072 min⁻¹
Activity [8]: 0.08 min⁻¹
SMILES: O=C(OCCOCCS)c1ccc(S)cc1

Activity [1]: 0.025 min⁻¹
Activity [2]: 57%
Activity [3]: 23%
Activity [4]: 63%
Activity [5]: 16%
Activity [6]: 0.02 min⁻¹
Activity [7]: 0.076 min⁻¹
Activity [8]: 0.1 min⁻¹
SMILES: O=C(OCCOCCOCCS)c1ccc(S)cc1

More lines, now with the values behind:

SMILES: O=C(OCCOCCOCCOCCS)c1ccc(S)cc1
Activity [1]: 0.038 min⁻¹
Activity [2]: 39%
Activity [3]: 36%
Activity [4]: 73%
Activity [5]: 43%
Activity [6]: 0.045 min⁻¹
Activity [7]: 0.087 min⁻¹
Activity [8]: 0.072 min⁻¹

SMILES: OCCS [2-MERCAPTOETHANOL]
pKa [22]: 9.6

SMILES: O=C(OCCOCCOCCOCCS)c1ccccc1S
Activity [1]: 0.008 min⁻¹
Activity [2]: 85%
Activity [3]: 2%
Activity [4]: 76%
Activity [5]: 27%
Activity [6]: 0.01 min⁻¹
Activity [7]: 0.061 min⁻¹
Activity [8]: 0.023 min⁻¹

SMILES: N[C@@H](CS)C(=O)O [CYSTEINE]
pKa [22]: 8.7

SMILES: C[N+](C)(C)Cc1ccc(S)cc1
Activity [23]: 82%
Activity [10]: 81%
Activity [24]: 0.017 min⁻¹
Activity [15]: 0.018 min⁻¹

SMILES: O=C(OCCOCCOCCS)c1ccccc1
Activity [25]: 68%
Activity [26]: 2%
solubility [27]: 2000 µM (≈ 541 µg/mL)
Activity [28]: 0.028 min⁻¹
Activity [29]: 0.012 min⁻¹

SMILES: O=C(OCCOCCOCCS)c1ccccc1S
Activity [1]: 0.013 min⁻¹
Activity [2]: 55%
Activity [30]: 19%
Activity [4]: 58%
Activity [31]: 62%
solubility [32]: 4000 µM (≈ 1210 µg/mL)
Activity [33]: 0.001 min⁻¹
Activity [7]: 0.041 min⁻¹
Activity [34]: 0.009 min⁻¹
